Measured values as given in the RNAGym collection of RNA variant scans (doi:10.1126/science.aae0568).
Variants at the floor of the assay were thinned out.

B1: tRNA (parent)
chain: GUUCCGUUGGCGUAAUGGUAACGCGUCUCCCUCCUAAGGAGAAGACUGCGGGUUCGAGUCCCGUACGGAACG

Variants of: B1
Assay: yeast fitness relative to wild type (ratio to wild type); higher = fitter; tRNA-Arg(CCU), competitive growth, 37 C, YPD
Outline: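 Gene amplicons from the start population and from each of six end populations were read by 100-nucleotide paired-end sequencing. Those end populations came from pooled Saccharomyces cerevisiae strains carrying tRNA-Arg(CCU) gene variants at the native locus, competed in YPD at 37°C for 24 hours. Fitness relative to wild type was worked out from changes in genotype frequencies. Genotypes needed ≥ 100 starting reads, and estimates < 0.5 were set to 0.5.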

First: A21U C31A G39C C62G
Second: G25A A37U A40C
The yeast fitness of the first is lower: no more than 0.5 for the first, 0.68 for the second.

First: A15U U16C
Second: U8C A21G A42G
The yeast fitness of the first is higher: 0.893 for the first, 0.675 for the second.

First: C4U U47A G67A
Second: G9C C22G C33A
The yeast fitness of the first is higher: 0.607 for the first, 0.598 for the second.

C4G G17A A43U C60A and U19A C24G C61U cannot be ordered by yeast fitness: no more than 0.5 for the first, no more than 0.5 for the second.

Compared with U35C G52A, U8G C29A A37U C49A is lower in yeast fitness: 0.658 for the first, no more than 0.5 for the second.

Going from C24A G25C to U3A C22U G39A, the yeast fitness falls from 0.702 to no more than 0.5.

Going from C24U C34U A70G to C11U C27G A36G G63C C66U, the yeast fitness falls from 0.592 to no more than 0.5.

U16G A37U A45C and C4U C11U G44C C49U A70U cannot be ordered by yeast fitness: no more than 0.5 for the first, no more than 0.5 for the second.

Going from A37C A42C A69U to C5U G17A C60A, the yeast fitness falls from 0.749 to no more than 0.5.

First: C5G G51A
Second: C27U G38C A69U
The yeast fitness of the first is higher: 0.78 for the first, no more than 0.5 for the second.

First: U2G U7G U16C C34U U54C A65U
Second: C24G A69C
The yeast fitness of the first is lower: no more than 0.5 for the first, 0.617 for the second.

U13A G23C U32G G58C C61A A65U and U3C C5G C11G G48A A69G cannot be ordered by yeast fitness: no more than 0.5 for the first, no more than 0.5 for the second.

First: G48A C61G
Second: U7A U16C A21U U26A C46U
The yeast fitness of the first is lower: 0.559 for the first, 0.681 for the second.

Compared with A21U C22G C55A G56C G67C, U32C A57G is higher in yeast fitness: no more than 0.5 for the first, 0.861 for the second.

Compared with G6A U19C C30G A69C, U13G A43G is higher in yeast fitness: no more than 0.5 for the first, 0.902 for the second.

First: C46A C49G
Second: C5U A14C A69C
The yeast fitness of the first is higher: 0.746 for the first, no more than 0.5 for the second.

C11A A21U G58C A70C and C5U A20C G39C G58A cannot be ordered by yeast fitness: no more than 0.5 for the first, no more than 0.5 for the second.

U8G C46A C55A and U13C C33A G41A A45C U59C A65U cannot be ordered by yeast fitness: no more than 0.5 for the first, no more than 0.5 for the second.

Compared with C46G C62G A69G, G9A C34G U53C A57C A69U is lower in yeast fitness: 0.733 for the first, no more than 0.5 for the second.

Compared with C5U C29G C30G, A21C C46G A65U is higher in yeast fitness: no more than 0.5 for the first, 0.658 for the second.

G41C G52C A69C and G18A C30U U47G cannot be ordered by yeast fitness: no more than 0.5 for the first, no more than 0.5 for the second.

Compared with U3C C62A, A36C U64A is higher in yeast fitness: 0.865 for the first, 0.932 for the second.

First: U3G G6A A14G G38C G41C A57C
Second: G18C A57U C61U
The yeast fitness of the first is higher: 0.62 for the first, no more than 0.5 for the second.

Going from U19G A43U to U7A A37U G50A U53C C62A A69U, the yeast fitness falls from 1.04 to no more than 0.5.

U32C A36U C61G and C11U A37G A57G A70C cannot be ordered by yeast fitness: no more than 0.5 for the first, no more than 0.5 for the second.

Compared with A21G C46G, C11U A65U G67C is lower in yeast fitness: 0.987 for the first, no more than 0.5 for the second.

A40G C46G U53G U64G and A15G C29U C34A A42U cannot be ordered by yeast fitness: no more than 0.5 for the first, no more than 0.5 for the second.

Compared with C33G A40C C62G, A21C A45U G52C is higher in yeast fitness: no more than 0.5 for the first, 0.581 for the second.

G6A C33G C34G C60A A69U and U2C G23A G38A G56C C61U cannot be ordered by yeast fitness: no more than 0.5 for the first, no more than 0.5 for the second.

Going from C5U A14G A65U G67A to U3A A21G C34G A40G C60G C62G, the yeast fitness falls from 0.689 to no more than 0.5.

Compared with A15U U53G, A15C A36G is higher in yeast fitness: 0.539 for the first, 0.888 for the second.

Compared with C66U A69G, A20U A42G A65G is lower in yeast fitness: 0.801 for the first, 0.689 for the second.

First: G25A U59A
Second: U3A
The yeast fitness of the first is higher: 1.06 for the first, 1 for the second.

Compared with C31U A42U A43U C60U A69U, G10C U32C C66G is lower in yeast fitness: 0.51 for the first, no more than 0.5 for the second.

First: U8A U26A
Second: C5A U28G C66U
The yeast fitness of the first is higher: 0.733 for the first, no more than 0.5 for the second.

G12C U13C C22U A43C G68C and U3G U8C C33U C66A cannot be ordered by yeast fitness: no more than 0.5 for the first, no more than 0.5 for the second.

First: A14G G25C C31A
Second: U13A A57U
The yeast fitness of the first is lower: no more than 0.5 for the first, 0.681 for the second.

Compared with C24G U26C, A14U U19A A36C G58C A69U is lower in yeast fitness: 0.688 for the first, 0.555 for the second.

A14C U32G A45G U64C and C4A G23A U35C G56A cannot be ordered by yeast fitness: no more than 0.5 for the first, no more than 0.5 for the second.

Going from A45U C61G C66U to U8A A21C A42U G50A, the yeast fitness falls from 0.53 to no more than 0.5.

C4G C24A C34A U35G C49A C62G and G6A C27G C31G G50A A70U cannot be ordered by yeast fitness: no more than 0.5 for the first, no more than 0.5 for the second.

A21G C22A C29A C61U and C29U A36U C61U cannot be ordered by yeast fitness: no more than 0.5 for the first, no more than 0.5 for the second.

C11U C30U C34G G68C and G6C C60U C62A cannot be ordered by yeast fitness: no more than 0.5 for the first, no more than 0.5 for the second.

Going from C11U G12A C31U U53C A69U to U54C U59G A70G, the yeast fitness rises from no more than 0.5 to 0.615.

U2C C33U C61G and U19C A20C C33U A69C cannot be ordered by yeast fitness: no more than 0.5 for the first, no more than 0.5 for the second.

Compared with A69U, C24G A40G A43G is lower in yeast fitness: 1.04 for the first, no more than 0.5 for the second.

First: U35C G51U
Second: C4A C30G C31U C55A C61G G67A
The yeast fitness of the first is higher: 0.527 for the first, no more than 0.5 for the second.

G23A A36U G39C A70C and U2C C27G U28A C61U cannot be ordered by yeast fitness: no more than 0.5 for the first, no more than 0.5 for the second.

Going from C5A C31U to G18A C46U G50U C60G A70G, the yeast fitness falls from 0.885 to no more than 0.5.

Going from U16A C27G A36U to G44A G58C, the yeast fitness rises from no more than 0.5 to 0.911.

Compared with U16C C34U, A15U C22U A57C is lower in yeast fitness: 0.759 for the first, no more than 0.5 for the second.

C27G G41A C49G G56C and C5U A15U C31U A43U C49U cannot be ordered by yeast fitness: no more than 0.5 for the first, no more than 0.5 for the second.

Compared with G18C U59A, C4U C5A A15U C34U U54C C62U is lower in yeast fitness: 0.631 for the first, no more than 0.5 for the second.

Going from C11G A14C C30G A45G U53C to U2A U26A, the yeast fitness rises from 0.531 to 1.06.

Compared with U3A C49G, G9A C22A is higher in yeast fitness: 0.792 for the first, 0.919 for the second.

Compared with A20U G23A A36U, C11G C24G C27A U28C C33U A65U is lower in yeast fitness: 0.515 for the first, no more than 0.5 for the second.

Going from C22U G39C G48C to C4A C30G U59A, the yeast fitness rises from 0.516 to 0.528.

First: C49G G58A
Second: A40G G50A
The yeast fitness of the first is lower: 0.844 for the first, 0.944 for the second.

Going from C55G A70U to G44C C66U A70C, the yeast fitness rises from 0.653 to 0.88.

First: G12A G25A G52A
Second: U13G C27A C30A A57C
The yeast fitness of the first is higher: 0.583 for the first, no more than 0.5 for the second.

Compared with C11U C61A, C5A A40U C60U C61G is lower in yeast fitness: 0.869 for the first, 0.525 for the second.

U2G A20U G25C C49G and C5U C33U A36C U54C cannot be ordered by yeast fitness: no more than 0.5 for the first, no more than 0.5 for the second.

Compared with G6A G12A C27G G68C A70U, C27A U35C A42U is lower in yeast fitness: 0.549 for the first, no more than 0.5 for the second.

First: G9A U16C C29G C31A C33G G41A A43G
Second: C5G A15C
The yeast fitness of the first is lower: no more than 0.5 for the first, 0.626 for the second.

A20U C29G A37G G44A G63A and C30U G38C U64C A65G cannot be ordered by yeast fitness: no more than 0.5 for the first, no more than 0.5 for the second.

Compared with C5U G50C G67A, U28C C34U C55U C61A is higher in yeast fitness: no more than 0.5 for the first, 0.592 for the second.

Going from U35A G41A C55U to G9A C31A A43U C61A, the yeast fitness falls from 0.539 to no more than 0.5.

Compared with C27U C30G A45C C60U C62G, G9A C24U is higher in yeast fitness: 0.818 for the first, 0.997 for the second.

Compared with C22A U47A, C29G A69G is lower in yeast fitness: 0.629 for the first, no more than 0.5 for the second.

Going from U28C A42G U47A to U2A C46U, the yeast fitness rises from 0.535 to 1.06.

Compared with C5U U8G U28C A36G, C27A C46A G63A is higher in yeast fitness: no more than 0.5 for the first, 0.714 for the second.

U13C C30G C31A and G6A A20G A36G C49G cannot be ordered by yeast fitness: no more than 0.5 for the first, no more than 0.5 for the second.

C22U A37G A45U G52A C62G A70U and U7A C34U A65G C66G cannot be ordered by yeast fitness: no more than 0.5 for the first, no more than 0.5 for the second.

U3C C30G U64A A70C and G17C A20C C49U G52A C61A C62G cannot be ordered by yeast fitness: no more than 0.5 for the first, no more than 0.5 for the second.

G38C G48A C61A G67C and C4G C11A C29U C33U U54C cannot be ordered by yeast fitness: no more than 0.5 for the first, no more than 0.5 for the second.

Compared with G17A C22U U32A C34U A37G A40U C62A G63A, U35G G51A is higher in yeast fitness: 0.512 for the first, 0.634 for the second.

C5G U26C C30U C49U and C49A G52A C61U cannot be ordered by yeast fitness: no more than 0.5 for the first, no more than 0.5 for the second.

First: C4A G18C C49A G52C
Second: A45G A65G A70C
The yeast fitness of the first is lower: no more than 0.5 for the first, 0.666 for the second.

C5G A14G A21U A57U and A15U C27G C49A G52U cannot be ordered by yeast fitness: no more than 0.5 for the first, no more than 0.5 for the second.

Going from U2C U47A U64A to G12C A20U, the yeast fitness rises from no more than 0.5 to 0.75.

First: C24U C34G A69U
Second: C29A A36C G51A U53C U64C A65U
The yeast fitness of the first is higher: 0.506 for the first, no more than 0.5 for the second.

First: G6C A43C G50A
Second: U19C U26G
The yeast fitness of the first is lower: no more than 0.5 for the first, 0.815 for the second.

First: C60G G63A G67A
Second: U2G C24U C29G C61G
The yeast fitness of the first is lower: no more than 0.5 for the first, 0.635 for the second.

With G9A C24G U35C C49U C61G the yeast fitness was no more than 0.5.
